Source: ChEMBL document CHEMBL2062435, “Synthesis and in vitro antibacterial activity of gemifloxacin derivatives containing a substituted benzyloxime moiety” (2012)

Columns and labels:
Assay type in all cases: functional
Staphylococcus aureus [1] = test: Antimicrobial activity against Staphylococcus aureus ATCC […] after 18-24 hrs by two-fold serial dilution method
Summary of the method: (§1)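 Agar-medium twofold serial dilution against Gram-positive and Gram-negative strains; MIC taken as the lowest compound concentration giving complete inhibition of bacterial growth after incubation at 35 °C for 18-24 h.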

Staphylococcus aureus [2] = test: Antimicrobial activity against extended spectrum beta-lactamases-producing methicillin-resistant Staphylococcus aureus 10-11 after 18-24 hrs by two-fold serial dilution method
Summary of the method: (§2)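 Agar twofold serial dilution MIC against clinical isolates. MIC was taken as the lowest concentration giving complete inhibition of bacterial growth after incubation at 35 °C for 18-24 h.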

Staphylococcus aureus [3] = test: Antimicrobial activity against extended spectrum beta-lactamases-producing methicillin-resistant Staphylococcus aureus 10-15 after 18-24 hrs by two-fold serial dilution method; summary of the method: as §2
Staphylococcus aureus [4] = test: Antimicrobial activity against extended spectrum beta-lactamases-producing methicillin-sensitive Staphylococcus aureus 10-13 after 18-24 hrs by two-fold serial dilution method; summary of the method: as §1
Staphylococcus aureus [5] = test: Antimicrobial activity against extended spectrum beta-lactamases-producing methicillin-sensitive Staphylococcus aureus 10-14 after 18-24 hrs by two-fold serial dilution method; summary of the method: as §1
[6] = test system: Staphylococcus epidermidis; test: Antimicrobial activity against extended spectrum beta-lactamases-producing methicillin-resistant Staphylococcus epidermidis 10-10 after 18-24 hrs by two-fold serial dilution method; summary of the method: as §2
[7] = test system: Staphylococcus epidermidis; test: Antimicrobial activity against extended spectrum beta-lactamases-producing methicillin-resistant Staphylococcus epidermidis 10-13 after 18-24 hrs by two-fold serial dilution method; summary of the method: as §2
[8] = test system: Staphylococcus epidermidis; test: Antimicrobial activity against extended spectrum beta-lactamases-producing methicillin-sensitive Staphylococcus epidermidis 10-11 after 18-24 hrs by two-fold serial dilution method; summary of the method: as §1
[9] = test system: Staphylococcus epidermidis; test: Antimicrobial activity against extended spectrum beta-lactamases-producing methicillin-sensitive Staphylococcus epidermidis 10-13 after 18-24 hrs by two-fold serial dilution method; summary of the method: as §1
[10] = test system: Staphylococcus epidermidis; test: Antimicrobial activity against extended spectrum beta-lactamases-producing methicillin-sensitive Staphylococcus epidermidis 10-15 after 18-24 hrs by two-fold serial dilution method; summary of the method: as §1
Enterococcus faecalis [11] = test: Antimicrobial activity against Enterococcus faecalis 10-5 after 18-24 hrs by two-fold serial dilution method; summary of the method: as §1
Enterococcus faecalis [12] = test: Antimicrobial activity against Enterococcus faecalis 10-6 after 18-24 hrs by two-fold serial dilution method; summary of the method: as §1
Enterococcus faecalis [13] = test: Antimicrobial activity against Enterococcus faecalis 10-7 after 18-24 hrs by two-fold serial dilution method; summary of the method: as §1
Enterococcus faecium [14] = test: Antimicrobial activity against Enterococcus faecium 10-5 after 18-24 hrs by two-fold serial dilution method; summary of the method: as §1
Enterococcus faecium [15] = test: Antimicrobial activity against Enterococcus faecium 10-9 after 18-24 hrs by two-fold serial dilution method; summary of the method: as §1
Streptococcus pneumoniae = test: Antimicrobial activity against extended spectrum beta-lactamases-producing Streptococcus pneumoniae 10-4 after 18-24 hrs by two-fold serial dilution method; summary of the method: as §1
Escherichia coli [16] = test: Antimicrobial activity against Escherichia coli ATCC 25922 after 18-24 hrs by two-fold serial dilution method; summary of the method: as §1
Escherichia coli [17] = test: Antimicrobial activity against Escherichia coli 10-1 after 18-24 hrs by two-fold serial dilution method; summary of the method: as §1
Escherichia coli [18] = test: Antimicrobial activity against Escherichia coli 10-2 after 18-24 hrs by two-fold serial dilution method; summary of the method: as §1
Escherichia coli [19] = test: Antimicrobial activity against extended spectrum beta-lactamases-producing Escherichia coli 10-2 after 18-24 hrs by two-fold serial dilution method; summary of the method: as §1
Escherichia coli [20] = test: Antimicrobial activity against Escherichia coli 10-3 after 18-24 hrs by two-fold serial dilution method; summary of the method: as §1
Escherichia coli [21] = test: Antimicrobial activity against extended spectrum beta-lactamases-producing Escherichia coli 10-3 after 18-24 hrs by two-fold serial dilution method; summary of the method: as §1
Escherichia coli [22] = test: Antimicrobial activity against extended spectrum beta-lactamases-producing Escherichia coli 10-4 after 18-24 hrs by two-fold serial dilution method; summary of the method: as §1
Klebsiella pneumoniae [23] = test: Antimicrobial activity against extended spectrum beta-lactamases-producing Klebsiella pneumoniae 10-1 after 18-24 hrs by two-fold serial dilution method; summary of the method: as §1
Klebsiella pneumoniae [24] = test: Antimicrobial activity against Klebsiella pneumoniae 10-2 after 18-24 hrs by two-fold serial dilution method; summary of the method: as §1
Klebsiella pneumoniae [25] = test: Antimicrobial activity against extended spectrum beta-lactamases-producing Klebsiella pneumoniae 10-2 after 18-24 hrs by two-fold serial dilution method; summary of the method: as §1
Klebsiella pneumoniae [26] = test: Antimicrobial activity against Klebsiella pneumoniae 10-3 after 18-24 hrs by two-fold serial dilution method; summary of the method: as §1
Klebsiella pneumoniae [27] = test: Antimicrobial activity against extended spectrum beta-lactamases-producing Klebsiella pneumoniae 10-3 after 18-24 hrs by two-fold serial dilution method; summary of the method: as §1
Klebsiella pneumoniae [28] = test: Antimicrobial activity against Klebsiella pneumoniae 10-4 after 18-24 hrs by two-fold serial dilution method; summary of the method: as §1
Pseudomonas aeruginosa [29] = test: Antimicrobial activity against Pseudomonas aeruginosa 10-12 after 18-24 hrs by two-fold serial dilution method; summary of the method: as §1
Pseudomonas aeruginosa [30] = test: Antimicrobial activity against extended spectrum beta-lactamases-producing Pseudomonas aeruginosa 10-5 after 18-24 hrs by two-fold serial dilution method; summary of the method: as §1
Pseudomonas aeruginosa [31] = test: Antimicrobial activity against extended spectrum beta-lactamases-producing Pseudomonas aeruginosa 10-9 after 18-24 hrs by two-fold serial dilution method; summary of the method: as §1
Pseudomonas aeruginosa [32] = test: Antimicrobial activity against extended spectrum beta-lactamases-producing Pseudomonas aeruginosa 10-15 after 18-24 hrs by two-fold serial dilution method; summary of the method: as §1
Pseudomonas aeruginosa [33] = test: Antimicrobial activity against extended spectrum beta-lactamases-producing Pseudomonas aeruginosa 10-18 after 18-24 hrs by two-fold serial dilution method; summary of the method: as §1
Pseudomonas aeruginosa [34] = test: Antimicrobial activity against extended spectrum beta-lactamases-producing Pseudomonas aeruginosa 10-20 after 18-24 hrs by two-fold serial dilution method; summary of the method: as §1

Work on `CS(=O)(=O)O.NCC1CN(c2nc3c(cc2F)c(=O)c(C(=O)O)cn3C2CC2)C/C1=N\OCc1cc2c(cc1[N+](=O)[O-])OCO2` (racemic) yielded an MIC (Staphylococcus aureus [1]) of 0.008 µg/mL, an MIC (Staphylococcus aureus [2]) of 4 µg/mL and an MIC (Staphylococcus aureus [3]) of 2 µg/mL. The MIC (Staphylococcus aureus [4]) was 0.25 µg/mL, the MIC (Staphylococcus aureus [5]) was 0.25 µg/mL and the MIC [6] was 2 µg/mL. It also gave an MIC [7] of 1 µg/mL, an MIC [8] of 0.25 µg/mL and an MIC [9] of 8 µg/mL. The MIC [10] was 2 µg/mL, the MIC (Enterococcus faecalis [11]) was 4 µg/mL and the MIC (Enterococcus faecalis [12]) was 32 µg/mL. The MIC (Enterococcus faecalis [13]) was 8 µg/mL, the MIC (Enterococcus faecium [14]) was 16 µg/mL and the MIC (Enterococcus faecium [15]) was 8 µg/mL. The MIC (Streptococcus pneumoniae) was 2 µg/mL, the MIC (Escherichia coli [16]) was 0.008 µg/mL and the MIC (Escherichia coli [17]) was > 128 µg/mL. The MIC (Escherichia coli [18]) was 8 µg/mL, the MIC (Escherichia coli [19]) was > 128 µg/mL and the MIC (Escherichia coli [20]) was 32 µg/mL. For the same compound, the MIC (Escherichia coli [21]) was 32 µg/mL, the MIC (Escherichia coli [22]) was 8 µg/mL and the MIC (Klebsiella pneumoniae [23]) was > 128 µg/mL. For the same compound, the MIC (Klebsiella pneumoniae [24]) was > 128 µg/mL, the MIC (Klebsiella pneumoniae [25]) was > 128 µg/mL and the MIC (Klebsiella pneumoniae [26]) was 8 µg/mL. The MIC (Klebsiella pneumoniae [27]) was > 128 µg/mL, the MIC (Klebsiella pneumoniae [28]) was > 128 µg/mL and the MIC (Pseudomonas aeruginosa [29]) was 8 µg/mL. It also gave an MIC (Pseudomonas aeruginosa [30]) of 8 µg/mL, an MIC (Pseudomonas aeruginosa [31]) of 4 µg/mL and an MIC (Pseudomonas aeruginosa [32]) of 8 µg/mL. For the same compound, the MIC (Pseudomonas aeruginosa [33]) was 4 µg/mL and the MIC (Pseudomonas aeruginosa [34]) was 4 µg/mL.

Work on `C[C@H]1COc2c(N3CCN(C)CC3)c(F)cc3c(=O)c(C(=O)O)cn1c23.C[C@H]1COc2c(N3CCN(C)CC3)c(F)cc3c(=O)c(C(=O)O)cn1c23.O` [LEVOFLOXACIN] yielded an MIC (Staphylococcus aureus [1]) of 0.25 µg/mL, an MIC (Staphylococcus aureus [2]) of 32 µg/mL and an MIC (Staphylococcus aureus [3]) of 16 µg/mL. For the same compound, the MIC (Staphylococcus aureus [4]) was 0.5 µg/mL, the MIC (Staphylococcus aureus [5]) was 0.25 µg/mL and the MIC [6] was 8 µg/mL. For the same compound, the MIC [7] was 4 µg/mL, the MIC [8] was 128 µg/mL and the MIC [9] was 4 µg/mL. For the same compound, the MIC [10] was 128 µg/mL, the MIC (Enterococcus faecalis [11]) was 8 µg/mL and the MIC (Enterococcus faecalis [12]) was 64 µg/mL. For the same compound, the MIC (Enterococcus faecalis [13]) was 16 µg/mL, the MIC (Enterococcus faecium [14]) was 32 µg/mL and the MIC (Enterococcus faecium [15]) was 32 µg/mL. The MIC (Escherichia coli [16]) was < 0.008 µg/mL, the MIC (Escherichia coli [17]) was 4 µg/mL and the MIC (Escherichia coli [18]) was 0.25 µg/mL. It also gave an MIC (Escherichia coli [19]) of 16 µg/mL, an MIC (Escherichia coli [20]) of 4 µg/mL and an MIC (Escherichia coli [21]) of 8 µg/mL. The MIC (Klebsiella pneumoniae [23]) was 8 µg/mL, the MIC (Klebsiella pneumoniae [24]) was 32 µg/mL and the MIC (Klebsiella pneumoniae [25]) was 8 µg/mL. For the same compound, the MIC (Klebsiella pneumoniae [27]) was 8 µg/mL, the MIC (Klebsiella pneumoniae [28]) was 32 µg/mL and the MIC (Pseudomonas aeruginosa [29]) was 0.25 µg/mL. It also gave an MIC (Pseudomonas aeruginosa [30]) of 0.25 µg/mL, an MIC (Pseudomonas aeruginosa [31]) of 0.25 µg/mL and an MIC (Pseudomonas aeruginosa [32]) of 0.5 µg/mL. For the same compound, the MIC (Pseudomonas aeruginosa [34]) was 0.25 µg/mL.
